Assay outcomes: PubChem, The Scripps Research Institute Molecular Screening Center
TAAR1 antag – human TAAR1 antagonists, primary screen, Fluo-8 calcium fluorescence, CHO RD-HGA16 cells; Trace amine-associated receptor 1 (Homo sapiens), Q96RJ0; 360,000 tested, 1.5% active; antagonist; inhibition, % at 3 µM;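 active means inhibition above a per-plate cutoff, the mean inhibition of test compounds on that plate plus 3 SD, cut at about 49% in these data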
Target sequence (Q96RJ0 whole entry, looked up): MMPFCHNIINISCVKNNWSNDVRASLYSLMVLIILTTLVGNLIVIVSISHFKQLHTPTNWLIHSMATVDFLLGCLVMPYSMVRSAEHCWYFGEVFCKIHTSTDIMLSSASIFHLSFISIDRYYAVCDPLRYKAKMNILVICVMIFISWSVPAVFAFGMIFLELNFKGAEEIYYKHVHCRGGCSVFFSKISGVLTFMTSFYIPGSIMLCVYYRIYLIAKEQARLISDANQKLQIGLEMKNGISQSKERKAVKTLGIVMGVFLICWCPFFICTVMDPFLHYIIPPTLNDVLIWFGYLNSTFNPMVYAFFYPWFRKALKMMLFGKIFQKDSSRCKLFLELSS
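test system = CHO RD-HGA16 cells bearing hTAAR1 | replication = singlicate | controls = DMSO-only wells and EC80 β-PEA-stimulated wells | reagent = EC80 β-phenethylamine stimulus | read-out basis = percent inhibition of PEA-evoked calcium signal, max/basal emission ratio | schedule = seeding 17-24 h prior, 75-min 37 °C, 30-min RT dye loading | signal = kinetic Fluo-8 calcium fluorescence measurement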
GPR7 antag – GPR7 receptor antagonists, primary screen, cell-based, fluorescence, single concentration; Neuropeptides B/W receptor type 1 (Homo sapiens), P48145; inhibition, % at 4.4 µM; GPR7-expressing cells, fluorescence antagonist assay; 290,000 tested, 1.1% active; in the data active means inhibition above about 16%, passing the limit was not always enough;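 further: cells stimulated with the agonist NPW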
Target sequence (P48145 whole entry, looked up): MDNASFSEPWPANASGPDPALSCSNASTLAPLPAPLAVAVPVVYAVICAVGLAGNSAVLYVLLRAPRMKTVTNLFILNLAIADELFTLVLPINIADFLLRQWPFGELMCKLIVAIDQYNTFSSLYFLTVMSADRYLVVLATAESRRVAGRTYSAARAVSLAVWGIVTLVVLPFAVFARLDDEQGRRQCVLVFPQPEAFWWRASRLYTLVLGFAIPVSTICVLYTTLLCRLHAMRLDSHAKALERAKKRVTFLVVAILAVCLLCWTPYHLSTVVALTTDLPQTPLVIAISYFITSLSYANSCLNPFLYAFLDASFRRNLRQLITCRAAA
OX1R antag-1 – OX1R (HCRTR1) antagonists, primary screen, fluorescence, CHO/OX1R cells, Fluo-8 calcium, orexin A; inhibition, % at 5 µM; Orexin/Hypocretin receptor type 1 (Homo sapiens), O43613; 330,000 tested, 0.43% active; Fluo-8 calcium fluorescence; AID 434989, 2010;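 active means inhibition above its plate's threshold, mean inhibition of all tested compounds on the plate plus 3 SD, cut at about 37% in these data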
TAAR1 agonist – human TAAR1 agonists, primary screen, Fluo-8 calcium fluorescence, CHO RD-HGA16 cells. activation, % at 3 µM. Trace amine-associated receptor 1 (Homo sapiens), Q96RJ0. vehicle wells 0%, saturating PEA agonist 100%. 360,000 tested, 0.99% active;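 active means activation above the mean activation of all test compounds in the run plus 3 SD, cut at about 38% in these data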
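Repeats: no replicates (n 1) | Material: CHO-derived RD-HGA16 cells with stable Gα16 and human TAAR1 | Technique: Kinetic Fluo-8 calcium fluorescence | Schedule: 17-24 h seeding, 75 min 37 °C dye, 30 min RT | Evaluation: % activation from peak over basal fluorescence ratio, DMSO-to-PEA scaled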
OX1R antag-2 – antagonists of human orexin 1 receptor (OX1R) | Orexin/Hypocretin receptor type 1 (Homo sapiens), O43613 | OX1R-expressing cells, FRET antagonist read-out | inhibition, % at 6.6 µM | 330,000 tested, 1.8% active | AID 485270, 2010; in the data active means inhibition mostly above about 38%, no sharp cut-off; inactive means mostly below about 40%
CHO parental Ca – ATP-evoked calcium signal inhibitors, parental CHO, primary screen, counter-screen for OX1R antagonist project, cell-based, fluorescence, Fluo-8 calcium dye. parental CHO-K1, ATP-induced calcium, Fluo-8 fluorescence. inhibition, % at 5.6 µM. 330,000 tested, 0.63% active. AID 463079, 2010;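 active means inhibition above that plate's mean sample inhibition plus 3 SD, cut at about 26% in these data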
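Assay system: untransfected parental CHO cell line. Also added: ATP agonist challenge. Dosing: one dose, 5.6 µM nominal. Measured by: Fluo-8 fluorescence. Read-out: % inhibition. Benchmarks: ATP wells versus no-ATP DMSO wells. Repeats: no replicates.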
Hits are given with their value; – = inactive; · = no result given. An excerpt weighted towards active compounds, which were near 4.5% of everything screened.

SMILES | TAAR1 antag | GPR7 antag | OX1R antag-1 | TAAR1 agonist | OX1R antag-2 | CHO parental Ca
CCOc1ccc(-c2c(C(=O)N/N=C/c3cccnc3)nnn2-c2nonc2N)cc1 | – | – | – | – | – | –
O=C(Nc1ccc(Oc2ccccc2)cc1)c1csc([C@@H]2O[C@H](CO)[C@@H](O)[C@H]2O)n1 | 58.9 | · | · | – | · | ·
C[C@H]1CN=C(N(C)C)N1CC1CCC(C(C)(C)C)CC1 (stereo partly drawn) | – | · | – | – | – | –
CC1=C(C(=O)N(C)C)CC(CC(=O)NCCc2ccccn2)C(=O)N1Cc1ccc(F)cc1 (stereo not drawn) | – | · | · | 41 | · | ·
Cc1cccc(CCN(C(=O)c2snc(C(N)=O)c2N)C(C(=O)NCC2CCCO2)c2ccc(F)cc2)c1 (stereo not drawn) | 59 | – | · | – | · | ·
CC(=O)/C(N=Nc1ccc(C(=O)O)cc1[N+](=O)[O-])=C(\C)O | – | – | – | – | 41 | –
CC1(C)OC(=O)C(=NNc2ccccc2)C(=O)O1 | – | – | – | – | – | –
C=C(C)COc1ccc(-c2[nH]ncc2Oc2ccccc2OCC)c(O)c1 | – | – | – | – | – | –
O=C(COC(=O)c1ccc2ccccc2c1O)NCc1ccccc1 | – | · | – | – | – | –
COc1ccc(OC)c(NC(=O)C2CCCN(S(C)(=O)=O)C2)c1 (stereo not drawn) | – | – | – | – | – | –
C#CCN1C(=O)[C@]2(OCCC=C[C@H]2C)c2cc(OC)ccc21 | – | · | · | – | · | ·
CCN(CC)C(=O)CSc1nc(-c2cccs2)cc(-c2cccs2)c1C#N | 61 | – | – | – | – | 58
COc1ccc(C(=O)Nc2ccc(N3CCCC3)cc2)cc1 | – | – | – | – | – | –
O=C(N/N=C/c1ccc([N+](=O)[O-])cc1)c1[nH]ncc1Br | – | – | – | – | 58 | –
COC(=O)C1CN(C(=O)COc2cccc(C)c2C)c2ccccc2O1 (stereo not drawn) | – | – | – | – | – | –
COc1cccc(CCc2nnc(CCC(=O)NCCC3CCCCO3)o2)c1 (stereo not drawn) | – | – | – | – | – | –
CCN(CC(=O)NC(C)(C)C)C(=O)c1ccc2c(c1)S(=O)(=O)c1ccccc1C2=O | – | – | – | – | 56 | –
Cc1cccc(C)c1N=Nc1c(C)cc(O)cc1C | – | – | – | – | – | 59.8
O=C(O)c1ccc(NCc2ccncc2)cc1 | – | – | – | – | – | –
CC(C)(C)S(=O)N1Cc2cc(C(=O)N[C@@H]3CCN(Cc4ccccc4)C3)nc(-c3cccc(-c4cc5ccccc5o4)c3)c2[C@@H]1CCO (stereo partly drawn) | 59 | · | · | – | · | ·
COc1cccc(OCC(O)CN2CCC(CN3C(=O)c4cccc5cccc(c45)C3=O)CC2)c1 (stereo not drawn) | – | – | – | – | – | –
CSc1cccc(NC(=O)/C=C/c2ccc(Cl)cc2)c1 | – | – | – | – | 92 | –
Cc1cc(-c2ccccc2)n[nH]1 | – | – | – | – | – | –
COc1cccc(/C=C2/SC(=S)N(CC(=O)NNC(=O)c3ccccc3O)C2=O)c1 | – | – | – | – | 48 | –
CC(=O)Nc1ccc(OCC(=O)Nc2ccc(Cl)c(S(=O)(=O)N3CCOCC3)c2)cc1 | – | · | 54 | – | – | 29
SMILES | TAAR1 antag | GPR7 antag | OX1R antag-1 | TAAR1 agonist | OX1R antag-2 | CHO parental Ca
CCCC(=O)OCCNc1cc(SCc2ccco2)c2nonc2c1[N+](=O)[O-] | – | – | – | – | 68 | –
COc1cc(CCCN2CCNC[C@@H]2c2ccccc2)cc(OC)c1OC | – | · | – | – | – | –
O=C(CNC(=O)c1cccs1)N=Nc1c(O)[nH]c2ccc([N+](=O)[O-])cc12 | – | – | – | – | 41 | –
CCCCOc1ccc(C(=O)Nc2ccncc2)cc1 | – | – | 45 | – | – | 42
O=C(O)CCC(=O)c1ccc2c(c1)OCCO2 | – | – | – | – | – | –
O=C(Cn1cnc2ccccc2c1=O)NCCC(=O)Nc1ccc(F)cc1 | – | – | – | – | – | –
Cc1ccc(CN2CCC(C)(Oc3ccc(Cl)cc3)C2)cc1 (stereo not drawn) | – | · | · | – | · | ·
COc1ccc(NS(=O)(=O)c2cc([N+](=O)[O-])ccc2N/N=C/c2c(C)[nH]c3ccccc23)cc1 | – | · | · | – | · | ·
O=C(O)c1cc(-c2ccc3c(c2)OCO3)nc2ccc(Cl)cc12 | – | – | – | – | – | –
O=C(Nc1ccc(Nc2ccccc2)cc1)c1ccc(Cl)c([N+](=O)[O-])c1 | 51 | – | – | – | – | –
CN1CCN(C(=O)c2cc3c(c(-c4cccc(-c5cc6ccccc6o5)c4)n2)[C@H](CCO)N(S(=O)C(C)(C)C)C3)CC1 (stereo partly drawn) | 50 | · | · | – | · | ·
COCCCNC(=O)N1c2ccccc2Sc2ccccc21 | – | – | – | – | – | –
CC(C)C1O/C(=N/C(=O)Nc2ccc(Cl)c(Cl)c2)NC1=O (stereo not drawn) | – | – | – | – | – | 44
Cc1cc(NC(=O)Nc2ccccc2F)ccc1Br | 66 | – | – | – | – | –
CN1CCN(C(=O)c2ccc3c(c2)S(=O)(=O)c2ccccc2C3=O)CC1 | – | – | – | – | 76 | –
Cc1nc2c(-c3ccc(Cl)cc3)cnn2c(N)c1-c1ccc(F)cc1 | – | – | – | – | – | –
CCC(C)(C(=O)NC1CCCC1)N(Cc1cccs1)C(=O)Cc1cccs1 (stereo not drawn) | – | 42 | – | – | – | –
COc1cc(/C=C/c2ccc3cccc(O)c3n2)c(Br)cc1O | – | – | – | – | – | 45
CCn1c(SCC(=O)NC2CCCc3ccccc32)nnc1-c1cccs1 (stereo not drawn) | – | – | – | – | 70 | –
Cc1cc(Br)ccc1NC(=O)CN(C)C(=O)C1CCN(c2ncnc3sc(C)c(C)c23)CC1 | 57 | · | · | – | · | ·
CC(C)(C)c1ccc(S(=O)(=O)NC(=O)C2(C)CCN2C(=O)Cc2ccccc2Cl)cc1 (stereo not drawn) | – | · | · | – | · | ·
O=C(Nc1ccccc1)c1cccc(-c2nnc(-c3ccccc3)o2)c1 | – | – | – | – | – | –
Oc1[nH]c2ccccc2c1N=Nc1ccc(F)cc1 | – | – | – | – | – | –
CCOC(=O)c1c(C)oc2c1c(C(c1cccnc1)N1CCOCC1)c(O)c1ccccc12 (stereo not drawn) | – | – | – | – | 72.7 | –
